Test results from ChEMBL document CHEMBL6134793, “Synthesis and structure-activity study of the antimicrobial lipopeptide brevibacillin” (RSC Med Chem, 2024).
≈ marks a conversion by molar mass, not a printed value.

Tests used:
Staphylococcus aureus [1] = test: Antimicrobial activity against Staphylococcus aureus ATCC 6538 assessed as diameter of growth inhibition at 128 ug/ml by radial diffusion assay; format: functional; details: dose 128 µg/ml
Outline: (§1)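 Agar well diffusion. Overnight cultures inoculated at 1% into 0.75% soft agar (TSB for S. aureus, LB for P. aeruginosa). Each well received 80 μL of peptide at 128 μg mL−1 in water with 10% DMSO; 10% DMSO served as negative control. Inhibition zone diameter scored after strain-specific incubation.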

Pseudomonas aeruginosa [2] = test: Antimicrobial activity against Pseudomonas aeruginosa ATCC […] assessed as diameter of growth inhibition at 128 ug/ml by radial diffusion assay; format: functional; details: dose 128 µg/ml; outline: as §1
[3] = Hemolytic activity in human erythrocytes at 128 ug/ml measured after 1 hr by absorbance based assay relative to control; format: toxicity, cell-based, Erythrocyte; details: at 128 µg/mL, read-out: Activity
Outline: (§2)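 Washed human donor erythrocytes at 1% hematocrit in PBS pH 7.4 exposed to twofold peptide dilutions (final 2–256 μg mL−1, up to 1% DMSO) for 1 h at 37 °C. After centrifugation, supernatant A405 read. % hemolysis relative to PBS (0%) and 1% Triton X-100 (100%). Triplicate; mean ± SEM.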

[4] = Cytotoxicity against human Caco-2 cells assessed as inhibition of cell viability incubated for 48 hrs by Cell Titer GLO assay; format: toxicity, cell-based
Outline: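 Caco-2 cells in DMEM with 10% FCS, seeded 25 000 per well, adhered overnight, then given peptide at 2–256 μg mL−1 in complete medium for 48 h at 37 °C, 5% CO2. Controls: cisplatin 125 μM; 0.1% DMSO medium. Viability by ATP luminescence (CellTiter-Glo) versus untreated cells; IC50 from dose–response; mean ± SEM of at least three independent experiments.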

Pseudomonas aeruginosa [5] = test: Antimicrobial activity against Pseudomonas aeruginosa ATCC […] assessed as growth inhibition by microdilution assay; format: functional
Outline: (§3)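 Twofold serial microdilution of peptide (stocks 2 mg mL−1, diluted to 512 μg mL−1 in water with 10% DMSO) in strain medium, about 1 × 10^4 cfu per well. Media: TSB 20 h 37 °C (S. aureus, L. monocytogenes, B. subtilis, E. faecalis); LB 20 h 37 °C (P. aeruginosa, S. enterica, E. coli); Brucella 48 h 37 °C (C. coli). A595 read; MIC = lowest concentration with no visible growth; triplicate.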

[6] = Antimicrobial activity against Salmonella enterica serovar Newport ATCC 6962 assessed as growth inhibition by microdilution assay; format: functional, Salmonella enterica subsp. enterica serovar Newport; outline: as §3
Enterococcus faecalis = test: Antimicrobial activity against Enterococcus faecalis ATCC 29212 assessed as growth inhibition by microdilution assay; format: functional; outline: as §3
Bacillus subtilis = test: Antimicrobial activity against Bacillus subtilis ATCC 23957 assessed as growth inhibition by microdilution assay; format: functional; outline: as §3
Staphylococcus aureus [7] = test: Antimicrobial activity against Staphylococcus aureus ATCC 6538 assessed as growth inhibition by microdilution assay; format: functional; outline: as §3
Listeria monocytogenes = test: Antimicrobial activity against Listeria monocytogenes ATCC 19111 assessed as growth inhibition by microdilution assay; format: functional; outline: as §3
Escherichia coli = test: Antimicrobial activity against Escherichia coli ATCC 25922 assessed as growth inhibition by microdilution assay; format: functional; outline: as §3
Clostridium perfringens = test: Antimicrobial activity against Clostridium perfringens ATCC 3628 assessed as growth inhibition by microdilution assay; format: functional
Outline: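 Broth microdilution: twofold serial peptide dilutions in reinforced clostridial medium (RCM), seeded with about 1 × 10^4 cfu per well, incubated 20 h at 37 °C. Working solution 512 μg mL−1 made from a 2 mg mL−1 stock in water with 10% DMSO. Growth read as absorbance at 595 nm. MIC taken as the lowest concentration giving complete inhibition of visible growth; run in triplicate.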

Campylobacter coli = test: Antimicrobial activity against Campylobacter coli ATCC 33559 assessed as growth inhibition by microdilution assay; format: functional; outline: as §3
[8] = Hemolytic activity in human erythrocytes at 256 ug/ml measured after 1 hr by absorbance based assay relative to control; format: toxicity, cell-based, Erythrocyte; details: at 256 µg/mL, read-out: Activity; outline: as §2
Pseudomonas aeruginosa [9] = test: Antimicrobial activity against Pseudomonas aeruginosa ATCC […] assessed as growth inhibition at 128 ug/ml by radial diffusion assay; format: functional, organism-based; details: dose 128.0 µg/ml; outline: as §1
Staphylococcus aureus [10] = test: Antimicrobial activity against Staphylococcus aureus ATCC 6538 assessed as growth inhibition at 128 ug/ml by radial diffusion assay; format: functional, organism-based; details: dose 128.0 µg/ml; outline: as §1

| SMILES | Activity (Staphylococcus aureus [1]) [mm] | Activity (Pseudomonas aeruginosa [2]) [mm] | hemolysis at 1 h, 128 ug/ml [3] [%] | IC50 at 48 h [4] [µg/mL] | MIC (Pseudomonas aeruginosa [5]) [µg/mL] | MIC [6] [µg/mL] | MIC (Enterococcus faecalis) [µg/mL] | MIC (Bacillus subtilis) [µg/mL] | MIC (Staphylococcus aureus [7]) [µg/mL] | MIC (Listeria monocytogenes) [µg/mL] | MIC (Escherichia coli) [µg/mL] | MIC (Clostridium perfringens) [µg/mL] | MIC (Campylobacter coli) [µg/mL] | hemolysis at 1 h, 256 ug/ml [8] [%] | growth inhibition (qualitative call) (Pseudomonas aeruginosa [9]) | growth inhibition (qualitative call) (Staphylococcus aureus [10]) |
| --- | --- | --- | --- | --- | --- | --- | --- | --- | --- | --- | --- | --- | --- | --- | --- | --- |
| CC[C@H](C)[C@H](O)C(=O)N[C@H](C(=O)N[C@@H](CC(C)C)C(=O)N[C@H](CCCN)C(=O)N[C@H](C(=O)N[C@H](C(=O)N[C@H](C(=O)N[C@H](CCCCN)C(=O)N[C@H](C(=O)N[C@H](C(=O)N[C@@H](CCCCN)C(=O)N[C@H](Cc1ccc(O)cc1)C(=O)N[C@@H](CC(C)C)C(=O)N[C@H](CO)C(C)C)C(C)C)C(C)C)C(C)C)[C@@H](C)CC)[C@@H](C)CC)[C@@H](C)O | 11 | 12 | 1.2 | 32.2 (≈ 20.1 µM) | 2 | > 128 | 16 | 1 | 2 | 4 | 32 | 4 | 16 | 4.9 |  |  |
| C/C=C(/NC(=O)[C@@H](O)[C@@H](C)CC)C(=O)N[C@@H](CC(C)C)C(=O)N[C@H](CCCN)C(=O)N[C@H](C(=O)N[C@H](C(=O)N[C@H](C(=O)N[C@H](CCCCN)C(=O)N[C@H](C(=O)N[C@H](C(=O)N[C@@H](CCCCN)C(=O)N[C@H](Cc1ccc(O)cc1)C(=O)N[C@@H](CC(C)C)C(=O)N[C@H](CO)C(C)C)C(C)C)C(C)C)C(C)C)C(C)C)[C@@H](C)CC | 11 | 12 | 1.65 | 25.7 (≈ 16.4 µM) | 2 | > 128 | 16 | 2 | 4 | 1 | 32 | 4 | 16 |  |  |  |
| CC[C@@H](NC(=O)[C@@H](O)[C@@H](C)CC)C(=O)N[C@@H](CC(C)C)C(=O)N[C@H](CCCN)C(=O)N[C@H](C(=O)N[C@H](C(=O)N[C@H](C(=O)N[C@H](CCCCN)C(=O)N[C@H](C(=O)N[C@H](C(=O)N[C@@H](CCCCN)C(=O)N[C@H](Cc1ccc(O)cc1)C(=O)N[C@@H](CC(C)C)C(=O)N[C@H](CO)C(C)C)C(C)C)C(C)C)C(C)C)C(C)C)C(C)C |  |  | 1.2 | 32.4 (≈ 20.8 µM) | 2 | > 128 | > 128 | 4 | 2 | 4 | 64 | 8 | 16 | 4.2 | Not active; Exhibited Small Decrease In Activity | Not active; Exhibited Small Decrease In Activity |
| CC[C@H](C)[C@H](O)C(=O)N[C@@H](C)C(=O)N[C@@H](CC(C)C)C(=O)N[C@H](CCCN)C(=O)N[C@H](C(=O)N[C@H](C(=O)N[C@H](C(=O)N[C@H](CCCCN)C(=O)N[C@H](C(=O)N[C@H](C(=O)N[C@@H](CCCCN)C(=O)N[C@H](Cc1ccc(O)cc1)C(=O)N[C@@H](CC(C)C)C(=O)N[C@H](CO)C(C)C)C(C)C)C(C)C)C(C)C)[C@@H](C)CC)[C@@H](C)CC | 11 | 12 |  | 13.5 (≈ 8.59 µM) | 1 | > 128 | 4 | 2 | 2 | 1 | 64 | 2 | 8 |  |  |  |
